Values after ≈ are worked out from the molar mass of the structure shown.
What was measured:
HEK293 cells = test: HEK293 cell toxicity; format: cell-based; conditions: 48 h, dose-response up to 60 μM; dash = no toxicity
Outline: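 HEK293 cells kept in DMEM with 10% FBS at 37 °C, 5% CO2. Test compound dispensed as a 1:3 dilution series from DMSO stocks; DMSO as negative and tamoxifen as positive control. About 2000 cells per well incubated 48 h at 37 °C, 5% CO2, 90% humidity. Viability read with CellTiter-Glo reagent after 2 min shaking.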

[1] = tested on: σ^E cell envelope stress response (PrpoE-mNG reporter) in E. coli TOP10F′ cells expressing Hbp; test: σ^E stress reporter assay; format: cell-based; conditions: Escherichia coli, 3 h, read-out: stress reporter EC50 PrpoE-mNG
[2] = tested on: heat-shock response (PgroES-mNG reporter) in E. coli TOP10F′ cells; test: Heat-shock stress reporter assay; format: cell-based; conditions: Escherichia coli, 3 h, read-out: stress reporter EC50 PgroES-mNG
Outline: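 TOP10F′ carrying pEH3-empty and pUA66-PgroES-mNG, at OD600 0.05 in M9, added to 384-well plates with a 1:3 test-compound dilution series. Positive-control wells hold cells with pEH3-ssTorA-Hbp induced by 40 μM IPTG; DMSO controls included. After 3 h nonshaken incubation, OD600 and mNG fluorescence (ex 488/em 535 nm) read. EC50 from OD600-corrected fluorescence.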

E. coli TOP10F′ cells = test: MIC in E. coli TOP10F′; format: cell-based; conditions: Escherichia coli, 10 h, read-out: toxicity E. coli MIC
Outline: (§1)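 Broth dilution in LB or MHB-II. Bacteria grown to mid-log at 37 °C in flasks, diluted to OD600 0.001 and added 1:1 to medium with 2-fold increasing test compound (0.5% DMSO final). Incubated at 37 °C in a plate reader with continuous linear shaking; OD600 every 15 min for 10 h. MIC is the lowest concentration with no growth detectable by OD600 at 10 h.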

[3] = tested on: Rcs stress response (PrprA-mNG reporter) in E. coli TOP10F′ cells; test: Rcs stress reporter assay; format: cell-based; conditions: Escherichia coli, 3 h, read-out: stress reporter EC50 PrprA-mNG
Outline: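 TOP10F′ with pUA66-PrprA-mNG, at OD600 0.05 in M9, dispensed onto a 1:3 test-compound dilution series in 384-well plates. Positive control is an Hbp-secretion inhibitor at 200 μM; DMSO is the negative control. After 3 h nonshaken incubation, OD600 and mNG fluorescence (ex 488/em 535 nm) measured. EC50 derived from OD600-corrected fluorescence.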

[4] = tested on: OMP levels in E. coli TOP10F′ cells; test: Cell envelope protein analysis; format: cell-based, Escherichia coli
Outline: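 TOP10F′ cells grown 3 h in LB in flasks with one concentration of test compound. Cells pelleted, sonicated on ice in 10 mM Tris-HCl, 3 mM EDTA, pH 8.0 with protease inhibitors. Envelopes pelleted at 200 000g for 1 h at 4 °C and solubilised overnight at 4 °C in TBS with 1% DDM. SDS-PAGE and immunoblots, loading corrected by OD600; 3 independent experiments.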

E. coli MC4100 cells = test: Potentiation of antibiotics; format: cell-based, Escherichia coli; conditions: E. coli MC4100, LB, 10 h
Enterococcus faecium VRE = test: MIC against bacterial strains; format: cell-based; conditions: 10 h
Outline: as §1

E. coli MC4100 bamA101 = test: Growth inhibition of bamA101 knockdown strain versus wild-type; format: cell-based, Escherichia coli; conditions: E. coli MC4100 bamA101, MHB-II, 10 h
Outline: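 Wild-type MC4100 and bamA101 knockdown cells grown to mid-log at 37 °C, diluted to OD600 0.001 and mixed 1:1 with MHB-II containing 2-fold increasing test compound (0.5% DMSO final) in 96-well plates. Incubated at 37 °C with continuous linear shaking; OD600 read every 15 min. The 10 h OD600 is expressed as % growth versus DMSO-treated cells (100%).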

[5] = tested on: BAM complex (BamABCDE) reconstituted in proteoliposomes; test: OmpT folding in vitro assay with BAM proteoliposomes; format: biochemical, Escherichia coli; conditions: 100 μM compound, OmpT:SurA 1:42 versus 1:7
Sequence of BAM complex (BamABCDE) reconstituted in proteoliposomes (P77774 20-392): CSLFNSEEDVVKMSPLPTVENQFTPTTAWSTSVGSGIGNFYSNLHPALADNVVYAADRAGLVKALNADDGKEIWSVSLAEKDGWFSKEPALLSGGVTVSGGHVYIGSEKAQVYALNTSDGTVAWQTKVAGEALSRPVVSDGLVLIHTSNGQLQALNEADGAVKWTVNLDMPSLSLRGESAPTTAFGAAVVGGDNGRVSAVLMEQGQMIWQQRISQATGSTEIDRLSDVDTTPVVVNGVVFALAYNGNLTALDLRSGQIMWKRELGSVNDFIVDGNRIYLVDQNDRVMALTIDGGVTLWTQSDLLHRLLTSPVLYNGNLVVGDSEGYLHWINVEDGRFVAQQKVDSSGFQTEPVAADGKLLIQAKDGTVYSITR
Sequence of BAM complex (BamABCDE) reconstituted in proteoliposomes (P0A903 25-344, further chain): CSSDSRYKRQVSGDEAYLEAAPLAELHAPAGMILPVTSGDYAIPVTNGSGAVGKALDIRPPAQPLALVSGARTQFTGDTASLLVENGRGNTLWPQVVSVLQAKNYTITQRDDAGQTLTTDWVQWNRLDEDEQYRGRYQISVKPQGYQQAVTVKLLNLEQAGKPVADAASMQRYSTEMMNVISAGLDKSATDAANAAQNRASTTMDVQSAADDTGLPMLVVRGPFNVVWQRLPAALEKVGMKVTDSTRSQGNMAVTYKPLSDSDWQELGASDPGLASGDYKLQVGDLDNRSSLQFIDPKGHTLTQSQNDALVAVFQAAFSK
Sequence of BAM complex (BamABCDE) reconstituted in proteoliposomes (P0A937 20-113, further chain): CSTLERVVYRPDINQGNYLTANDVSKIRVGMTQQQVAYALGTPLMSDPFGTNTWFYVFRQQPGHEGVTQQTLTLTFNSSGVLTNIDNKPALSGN
Sequence of BAM complex (BamABCDE) reconstituted in proteoliposomes (P0AC02 20-245, further chain): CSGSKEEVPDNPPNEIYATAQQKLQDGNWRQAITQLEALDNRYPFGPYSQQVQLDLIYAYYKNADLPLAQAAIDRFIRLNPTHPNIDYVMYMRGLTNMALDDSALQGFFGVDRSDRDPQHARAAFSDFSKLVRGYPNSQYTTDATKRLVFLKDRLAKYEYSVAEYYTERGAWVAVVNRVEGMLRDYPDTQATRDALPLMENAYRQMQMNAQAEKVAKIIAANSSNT
Outline: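 BAM proteoliposomes (His-tag-purified BamABCDE in DDM, reconstituted into E. coli polar lipids) with test compound and fluorogenic peptide in Tris/HCl, pH 6.5, preincubated 5 min at 30 °C. Mixed with a second subreaction of SurA plus guanidine-denatured OmpT at 1:7 or 1:42 OmpT:SurA. Fluorescence (ex 330/em 430 nm) read every 20 s for 80 min at 30 °C. Linear-phase slopes from three replicates, as % of DMSO.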

[6] = tested on: secretion of autotransporter Hbp in E. coli MC1601 degP::S210A; test: Hbp secretion analysis; format: cell-based, Escherichia coli; conditions: Western blotting
Outline: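 MC1061 degP::S210A cells grown in M9 to mid-log, diluted to OD600 0.1, mixed 1:1 with M9 containing test compound or DMSO (0.5% final). Hbp induced from pEH3 with 40 μM IPTG at 37 °C with shaking. Cells spun 5000g for 5 min; supernatant TCA-precipitated overnight at 4 °C. Lysates and medium run on 11% SDS-PAGE, immunoblotted (Hbp passenger, Hbp β-barrel, DegP), loading OD600-corrected.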

[7] = tested on: Staphylococcus aureus MRSA; test: MIC against bacterial strains; format: cell-based; conditions: 10 h
Outline: as §1

Enterobacter cloacae = test: MIC against bacterial strains; format: cell-based; conditions: 10 h
Outline: as §1

Pseudomonas aeruginosa = test: MIC against bacterial strains; format: cell-based; conditions: 10 h
Outline: as §1

Klebsiella pneumoniae = test: MIC against bacterial strains; format: cell-based; conditions: 10 h
Outline: as §1

Escherichia coli (K12) = test: MIC against bacterial strains; format: cell-based; conditions: 10 h
Outline: as §1

[8] = tested on: E. coli MC4100 expressing FhuA ΔC/Δ4L; test: Growth inhibition of E. coli expressing open channel FhuA ΔC/Δ4L; format: cell-based, Escherichia coli; conditions: E. coli MC4100, LB, 10 h
[9] = tested on: Escherichia coli (uropathogenic); test: MIC against bacterial strains; format: cell-based; conditions: 10 h
Outline: as §1

Acinetobacter baumannii = test: MIC against bacterial strains; format: cell-based; conditions: 10 h
Outline: as §1

OmpT protease = OmpT protease (Escherichia coli, UniProt P09169); test: OmpT protease activity, compound added after OmpT folding was completed; format: biochemical; conditions: 100 μM, added 2 h after start of folding reaction
Sequence of OmpT protease (P09169 21-317): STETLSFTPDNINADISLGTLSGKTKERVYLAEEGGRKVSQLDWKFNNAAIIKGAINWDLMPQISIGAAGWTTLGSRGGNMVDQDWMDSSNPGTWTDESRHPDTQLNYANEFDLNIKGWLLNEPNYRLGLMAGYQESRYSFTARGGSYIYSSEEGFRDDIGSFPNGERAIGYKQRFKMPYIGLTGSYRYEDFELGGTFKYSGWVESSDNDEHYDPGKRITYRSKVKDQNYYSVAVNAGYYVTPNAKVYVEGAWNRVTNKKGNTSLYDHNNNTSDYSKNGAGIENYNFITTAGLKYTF
Outline: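 BAM proteoliposomes (2 μM) mixed with SurA (140 μM) and denatured OmpT (20 μM) subreactions in Tris/HCl, pH 6.5, and held 2 h at 30 °C to prefold OmpT. Then combined with a subreaction of test compound (200 μM) or DMSO plus fluorogenic peptide; concentrations are per subreaction. Cleavage read at ex 330/em 430 nm for 80 min at 30 °C. Slope-based activity relative to DMSO.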

Bacillus subtilis 168 = test: MIC against bacterial strains; format: cell-based
Outline: as §1

[10] = 0.25× MIC, cell envelopes, Western blotting

SMILES: CC(=O)Nc1cc(-c2nc(O)c3c(n2)CCC(NC(=O)OC(C)(C)C)C3)ccn1 (stereo not shown) [compound 3]
- toxicity HEK293 LD50 (HEK293 cells): 20 µM
- EC50 [1]: 7 µM
- EC50 [2]: > 60 µM
- MIC (E. coli TOP10F′ cells): 25 µM (≈ 9.99 µg/mL)
- EC50 [3]: 16 µM

SMILES: CCOC(=O)C1=C(O)CCC(NC(=O)OC(C)(C)C)C1 (stereo not shown) [compound 1]
- EC50 [1]: 1 µM
- EC50 [2]: > 60 µM
- MIC (E. coli TOP10F′ cells): > 200 µM
- EC50 [3]: 38 µM

SMILES: Nc1cc(-c2nc3c(c(NCc4ccccc4)n2)CC(N)CC3)ccn1 (stereo not shown) [compound 14, 2-(2-aminopyridin-4-yl)-N4-benzyl-5,6,7,8-tetrahydroquinazoline-4,6-diamine]
- levels of the major β-barrel OMPs OmpF, OmpC, and OmpA compared to DMSO ([4]; 0.25× MIC (2: 12 μM, 14: 25 μM), cell envelopes, Western blotting): dropped considerably
- level of BamA [4, 10]: severely reduced
- levels of lipoproteins BamB and LpoB [4, 10]: largely unaffected
- total levels of PhoE ([4]; PhoE expressed from pEH3, 0.25× MIC and 0.5× MIC, 3 h, seminative PAGE): reduced total levels of PhoE in a dose-dependent manner
- toxicity HEK293 LD50 (HEK293 cells): 60 µM
- fold decrease of MIC of vancomycin in presence of compound (E. coli MC4100 cells; compound at 0.25× MIC (2: 12 μM, 14: 25 μM)): 4 fold
- MICs of ampicillin and chloramphenicol in presence of compound (E. coli MC4100 cells; compound at 0.25× MIC): largely unaffected
- MIC (Enterococcus faecium VRE): > 200 µM
- antimicrobial effect (MIC) in bamA101 mutant versus wild-type (E. coli MC4100 bamA101): enhanced antimicrobial effect
- influence of 6-fold excess of SurA on the inhibiting effect of the compound [5]: did not influence
- EC50 [1]: > 60 µM
- Hbp processing in cells (pro-Hbp) ([6]; 0.25× MIC, whole cell lysates): accumulation of pro-Hbp
- amount of secreted Hbp passenger in the spent medium ([6]; 2 and 14 at 0.25× MIC, spent medium): decreased
- EC50 [2]: > 60 µM
- MIC [7]: > 200 µM
- MIC (Enterobacter cloacae): > 200 µM
- MIC (Pseudomonas aeruginosa): 200 µM (≈ 69.3 µg/mL)
- MIC (Klebsiella pneumoniae): > 200 µM
- MIC (E. coli TOP10F′ cells): 100 µM (≈ 34.6 µg/mL)
- MIC (Escherichia coli (K12)): 100 µM (≈ 34.6 µg/mL)
- effect of FhuA ΔC/Δ4L expression on MIC of the compound [8]: did not affect
- MIC [9]: > 200 µM
- MIC (Acinetobacter baumannii): 100 µM (≈ 34.6 µg/mL)
- EC50 [3]: 12 µM
- effect on OmpT protease activity when added after OmpT was folded (OmpT protease): inhibiting effect
- MIC (Bacillus subtilis 168; Bacillus subtilis 168, 10 h, highest concentration tested 200 μM): >200 µM
- MIC (Bacillus subtilis 168; Bacillus subtilis, 168, 10 h): > 200 µM

SMILES: CN[C@H](CC(C)C)C(=O)N[C@H]1C(=O)N[C@@H](CC(N)=O)C(=O)N[C@H]2C(=O)N[C@H]3C(=O)N[C@H](C(=O)N[C@H](C(=O)O)c4cc(O)cc(O)c4-c4cc3ccc4O)[C@H](O)c3ccc(c(Cl)c3)Oc3cc2cc(c3O[C@@H]2O[C@H](CO)[C@@H](O)[C@H](O)[C@H]2O[C@H]2C[C@](C)(N)[C@H](O)[C@H](C)O2)Oc2ccc(cc2Cl)[C@H]1O [vancomycin, reference compound]
- permeability upon FhuA ΔC/Δ4L expression [8]: clearly increased
